Data reported in ChEMBL document CHEMBL3808283, “Biological Characterization and in Vivo Assessment of the Activity of a New Synthetic Macrocyclic Antifungal Compound” (J Med Chem, 2016).
Values after ≈ are worked out from the molar mass of the structure shown. Active and inactive are the calls of the source. The rule behind the calls is not given here.

Tests used:
[1] = test system: Candida parapsilosis; assay: Antifungal activity against Candida parapsilosis ATCC 34136 measured at 72 hrs by broth dilution assay; type: functional; conditions: Lodderomyces parapsilosis, ATCC 34136, 72 h
Outline: (§1)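 EUCAST broth microdilution, including the update for non-fermenting yeasts (Cryptococcus, Geotrichum), on clinical and reference yeast isolates. Incubated at 37 °C and read at 24, 48 and 72 h. MIC taken as the lowest concentration with no visible growth. For Cryptococcus and Geotrichum, MICs were read only once growth was visible in the control row.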

[2] = test system: Candida albicans; assay: Upregulation of orf19.7336 gene expression in Candida albicans SC5314 at 3 uM after 15 mins by microarray method relative to control; type: functional
Outline: (§2)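 Log-phase cultures in liquid YEPD were exposed to 3 µM compound (final) for 15 or 45 min, with untreated controls sampled at the same times, in three biological replicates. Total RNA was extracted by glass-bead/phenol-chloroform disruption and integrity-checked. One-color Cy3-labelled cRNA (600 ng) was hybridized for 17 h at 65 °C to 8 × 15K arrays, and fold change was taken versus control.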

[3] = test system: Cryptococcus neoformans; assay: Fungicidal activity against Cryptococcus neoformans at 40 uM measured at 72 hrs by time kill assay; type: functional, organism-based
[4] = test system: Candida albicans; assay: Upregulation of orf19.2726 gene expression in Candida albicans SC5314 at 3 uM after 15 mins by microarray method relative to control; type: functional; outline: as §2
[5] = test system: Cryptococcus neoformans; assay: Antifungal activity against Cryptococcus neoformans measured at 72 hrs by broth dilution assay; type: functional; outline: as §1
[6] = test system: Candida parapsilosis; assay: Fungistatic activity against Candida parapsilosis 81E at 20 uM after 24 to 48 hrs by time kill assay; type: functional, organism-based
Outline: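 EUCAST broth microdilution at 37 °C. From wells at MIC, 2×, 4× and 8× MIC, 10 µL aliquots were taken, serially 10-fold diluted in saline and plated on Sabouraud dextrose agar. Plates were incubated at 37 °C for 24/48 h, and 48 h for Cryptococcus and Geotrichum. Done in duplicate, detection limit 10 CFU/mL. A drop of at least 3 Log10 CFU/mL from the initial inoculum in 24 h counts as fungicidal; a smaller drop counts as fungistatic.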

[7] = test system: Candida albicans; assay: Antifungal activity against fluconazole-susceptible Candida albicans ATCC 90028 in immunocompetent Balb/c mouse candidiasis model assessed as reduction in CFU count in kidney at 20 to 40 mg/kg/day, ip regime measured on day 7 post infection; type: functional, organism-based
Outline: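 Immunocompetent BALB/c mice, 10 per strain group, injected in the lateral tail vein with 7 × 10^4 CFU of C. albicans in 200 µL sterile saline. Compound given ip daily, 100 µL of 0.1 mg/mL in DMSO/PEG 400 2:1; fluconazole control ip at 8 mg/kg/day. On day 7, spleen and kidneys were excised, weighed and homogenized in saline, then plated on YPD agar for 2 days at 30 °C. Read-out CFU/g; Wilcoxon rank-sum test, P<0.05.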

[8] = test system: Candida albicans; assay: Upregulation of orf19.6873.1 gene expression in Candida albicans SC5314 at 3 uM after 15 mins by microarray method relative to control; type: functional; outline: as §2
[9] = test system: Candida albicans; assay: Antifungal activity against wild type Candida albicans CAF2-1 at 10 uM by serial dilution assay; type: functional, organism-based
[10] = test system: Candida albicans; assay: Antifungal activity against Candida albicans isolate DSY654 harboring CDR1/2 deletion mutant at 10 uM by serial dilution assay; type: functional, organism-based
Outline: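 Spot dilution assay: C. albicans cells 10-fold serially diluted from 2 × 10^7 cells/mL, with 5 µL of each dilution spotted onto YEPD agar plates containing the drug.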

[11] = test system: Pichia kudriavzevii; assay: Antifungal activity against Candida krusei ATCC 14243 measured at 24 hrs by broth dilution assay; type: functional; conditions: ATCC 14243, 24 h; outline: as §1
[12] = test system: Candida albicans; assay: Upregulation of LCB4 gene expression in Candida albicans SC5314 at 3 uM after 15 mins by microarray method relative to control; type: functional
Outline: (§3)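 Log-phase C. albicans SC5314 in liquid YEPD exposed to 3 µM final for 15 or 45 min; untreated controls taken at the same time points. Three biological replicates. RNA extracted by glass-bead/phenol-chloroform method and integrity checked. One-color Cy3-labeled cRNA (600 ng) hybridized 17 h at 65 °C to 8 × 15K arrays. Expression expressed as fold change versus control.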

[13] = test system: Cryptococcus neoformans; assay: Antifungal activity against Cryptococcus neoformans measured at 48 hrs by broth dilution assay; type: functional, organism-based; outline: as §1
[14] = test system: Candida albicans; assay: Upregulation of ERG2 gene expression in Candida albicans SC5314 at 3 uM after 15 mins by microarray method relative to control; type: functional; outline: as §3
[15] = test system: Candida albicans; assay: Upregulation of CDR2 gene expression in Candida albicans SC5314 at 3 uM after 45 mins by microarray method relative to control; type: functional; outline: as §3
[16] = test system: Candida albicans; assay: Antifungal activity against azole-susceptible Candida albicans isolate DSY294 in immunocompetent Balb/c mouse candidiasis model assessed as reduction in CFU count in kidney at 40 mg/kg/day, ip regime measured on day 7 post infection; type: functional, organism-based
Outline: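 Immunocompetent BALB/c mice, groups of 10, were injected in the lateral tail vein with 7 × 10^4 CFU of C. albicans in 200 µL saline. Drug was given ip daily at 40 mg/kg/day in DMSO/PEG 400 2:1 (0.1 mg/mL, 100 µL). Kidneys were taken on day 7, homogenized and plated on YPD agar for 2 days at 30 °C. Read-out was CFU/g; Wilcoxon rank-sum test, P<0.05.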

[17] = test system: Candida albicans; assay: Upregulation of orf19.3378 gene expression in Candida albicans SC5314 at 3 uM after 45 mins by microarray method relative to control; type: functional; outline: as §2
[18] = test system: Candida albicans; assay: Antifungal activity against Candida albicans ATCC 60193 up to 96 hrs by broth dilution assay; type: functional
[19] = test system: Candida albicans; assay: Antifungal activity against Candida albicans 4T up to 96 hrs by broth dilution assay; type: functional, organism-based
[20] = test system: Candida albicans; assay: Upregulation of orf19.7336 gene expression in Candida albicans SC5314 at 3 uM after 45 mins by microarray method relative to control; type: functional; outline: as §2
[21] = test system: Candida parapsilosis; assay: Ratio of MIC at 24 hrs to MIC at 48 hrs for Candida parapsilosis ATCC 34136; type: functional
Outline: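 MICs by EUCAST broth microdilution, with the update for non-fermenting yeasts, incubated at 37 °C. Read at 24, 48 and 72 h as the lowest concentration preventing visible growth.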

[22] = test system: Candida albicans; assay: Antifungal activity against Candida albicans 53T measured at 72 hrs by broth dilution assay; type: functional; outline: as §1
[23] = test system: Candida albicans; assay: Antifungal activity against Candida albicans 53T up to 96 hrs by broth dilution assay; type: functional, organism-based
[24] = test system: Candida parapsilosis; assay: Antifungal activity against Candida parapsilosis 64E measured at 24 hrs by broth dilution assay; type: functional; conditions: Lodderomyces parapsilosis; outline: as §1
[25] = test system: Candida albicans; assay: Antifungal activity against azole-resistant Candida albicans isolate DSY296 in immunocompetent Balb/c mouse candidiasis model assessed as reduction in CFU count in kidney at 40 mg/kg/day, ip regime measured on day 7 post infection; type: functional, organism-based
Outline: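 Immunocompetent BALB/c mice, 10 per strain group, received 7 × 10^4 CFU of C. albicans in 200 µL saline via the lateral vein. Drug was given i.p. daily at 40 mg/kg/day as a 0.1 mg/mL solution in DMSO/PEG 400 (2:1), 100 µL per dose. On day 7, spleen and kidneys were weighed, homogenized, and plated on YPD agar (2 days, 30 °C) for CFU/g. Analysis used Wilcoxon rank-sum, P<0.05.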

How did the MIC [1] turn out when `C/C=C/CNC(=N)NCCCCCCCCN1CCCCCCCCNC(=N)NC1=O` was run?
The MIC was 80 µM (≈ 34.9 µg/mL).

What about the “fold change (FC)” value [2] of the same compound?
Its value is 2.8.

What about the Activity [3] of the same compound?
The Activity was “Active”.

What about the “fold change (FC)” value [4] of the same compound?
Its value is 5.86.

And the MIC [5]?
Its MIC is 20 µM (≈ 8.71 µg/mL).

What about the Activity [6] of the same compound?
The Activity was “Active”.

And the Activity [7]?
The Activity was “Active”.

What about the “fold change (FC)” value [8] of the same compound?
The value was 2.16.

What about the Activity [9] of the same compound?
The Activity was “Active”.

What about the Activity [10] of the same compound?
The Activity was “inactive”.

What about the MIC [11] of the same compound?
Its MIC is 10 µM (≈ 4.36 µg/mL).

What about the “fold change (FC)” value [12] of the same compound?
Its value is 2.04.

What about the Activity [13] of the same compound?
The Activity was “Active”.

And the “fold change (FC)” value [14]?
The value was 2.61.

And the “fold change (FC)” value [15]?
Its value is 134.38.

What about the Activity [16] of the same compound?
The Activity was “Active”.

What about the “fold change (FC)” value [17] of the same compound?
Its value is 3.52.

And the Activity [18]?
The Activity was “Active”.

What about the Activity [19] of the same compound?
Its Activity is “Active”.

What about the “fold change (FC)” value [20] of the same compound?
Its value is 3.49.

And the Ratio [21]?
The Ratio was 8.

And the MIC [22]?
Its MIC is 5 µM (≈ 2.18 µg/mL).

What about the Activity [23] of the same compound?
Its Activity is “Active”.

And the MIC [24]?
The MIC was 20 µM (≈ 8.71 µg/mL).

And the Activity [25]?
Its Activity is “Active”.
